Values belong to the compound of their own block, whether it stands above or below them.
Assays:
[1] = biological target: T1, Glycogen phosphorylase, liver form (Homo sapiens, UniProt P06737); test: Inhibition of active form of human liver glycogen phosphorylase
T1 sequence (P06737 whole entry): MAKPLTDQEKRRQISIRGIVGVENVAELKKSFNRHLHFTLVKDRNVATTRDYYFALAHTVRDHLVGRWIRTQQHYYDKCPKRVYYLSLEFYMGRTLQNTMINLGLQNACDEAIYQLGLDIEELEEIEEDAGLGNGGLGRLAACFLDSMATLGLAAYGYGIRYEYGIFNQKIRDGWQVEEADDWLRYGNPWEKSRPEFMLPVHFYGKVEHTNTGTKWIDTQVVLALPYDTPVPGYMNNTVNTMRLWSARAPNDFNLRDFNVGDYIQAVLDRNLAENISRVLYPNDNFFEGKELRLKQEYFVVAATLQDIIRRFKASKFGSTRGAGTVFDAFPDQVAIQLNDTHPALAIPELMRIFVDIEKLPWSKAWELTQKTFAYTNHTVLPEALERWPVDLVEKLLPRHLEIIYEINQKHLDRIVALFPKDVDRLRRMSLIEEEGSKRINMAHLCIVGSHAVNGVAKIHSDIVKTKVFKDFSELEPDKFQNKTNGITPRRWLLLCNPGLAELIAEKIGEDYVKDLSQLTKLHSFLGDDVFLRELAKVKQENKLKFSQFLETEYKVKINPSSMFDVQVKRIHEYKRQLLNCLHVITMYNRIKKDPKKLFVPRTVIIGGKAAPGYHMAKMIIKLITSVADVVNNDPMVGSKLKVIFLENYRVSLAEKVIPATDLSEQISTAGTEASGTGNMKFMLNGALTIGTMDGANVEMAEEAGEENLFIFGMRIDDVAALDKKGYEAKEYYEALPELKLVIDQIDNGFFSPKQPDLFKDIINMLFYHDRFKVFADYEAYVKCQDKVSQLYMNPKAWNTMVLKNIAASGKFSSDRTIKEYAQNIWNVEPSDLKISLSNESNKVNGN

Mus musculus [2] = test: Hypoglycemic activity in db/db mouse assessed as reduction of plasma glucose at 30 mg/kg, po after 2 hrs relative to control; type: functional; parameters: scale not given: the % may be the effect or the level left
Method in brief: (§1)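 Diabetic db/db mice were dosed orally. Plasma glucose was measured 2 h post-dose in drug-treated and vehicle-treated control animals. Activity is the percent decrease in plasma glucose versus the vehicle controls. Significance versus control was tested by Dunnett's test or Student's t-test.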

Hepatocyte = test: Inhibition of glucagon-induced glucose output in cultured rat primary hepatocytes; type: functional, cell-based
Mus musculus [3] = test: Hypoglycemic activity in db/db mouse assessed as reduction of plasma glucose at 3 mg/kg, po after 2 hrs relative to control; type: functional; parameters: scale not given: the % may be the effect or the level left; method in brief: as §1
Mus musculus [4] = test: Hypoglycemic activity in db/db mouse assessed as reduction of plasma glucose at 10 mg/kg, po after 2 hrs relative to control; type: functional; parameters: scale not given: the % may be the effect or the level left; method in brief: as §1
[5] = AUC (0 to infinity) in Sprague-Dawley rat at 1 mg/kg, iv; type: ADME, organism-based; parameters: time infinity, dose 1 mg/kg, route intravenous; conditions: plasma
Method in brief: (§2)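 Pharmacokinetics were determined in male SD rats after intravenous or oral administration.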

[6] = Half life in Sprague-Dawley rat at 1 mg/kg, iv; type: ADME, organism-based; parameters: dose 1 mg/kg, route intravenous; conditions: in vivo; method in brief: as §2
[7] = AUC (0 to infinity) in Sprague-Dawley rat at 3 mg/kg, po; type: ADME, organism-based; parameters: time infinity, dose 3 mg/kg, route oral; conditions: plasma; method in brief: as §2
[8] = Cmax in Sprague-Dawley rat at 3 mg/kg, po; type: ADME, organism-based; parameters: dose 3 mg/kg, route oral; conditions: in vivo; method in brief: as §2
[9] = Tmax in Sprague-Dawley rat at 3 mg/kg, po; type: ADME, organism-based; parameters: dose 3 mg/kg, route oral; conditions: in vivo; method in brief: as §2
[10] = Oral bioavailability in Sprague-Dawley rat at 3 mg/kg; type: ADME, organism-based; conditions: in vivo; method in brief: as §2
[11] = Total clearance in Sprague-Dawley rat at 1 mg/kg, iv; type: ADME, organism-based; parameters: dose 1 mg/kg, route intravenous; conditions: in vivo; method in brief: as §2
[12] = Volume of distribution in Sprague-Dawley rat at 1 mg/kg, iv; type: ADME, organism-based; parameters: dose 1 mg/kg, route intravenous; conditions: in vivo; method in brief: as §2

Compound: CC1(C)CCc2cc(NC(=O)c3cc4cc(Cl)ccc4[nH]3)ccc2C1O (configuration not stated)
IC50 [1]: > 10000 nM

Compound: O=C(Nc1c(F)cc2c(c1F)CCC(F)(F)C2O)c1cc2cc(Cl)ccc2[nH]1 (configuration not stated)
IC50 [1]: 36 nM

Compound: O=C(N[C@@H](Cc1ccc(F)cc1)C(=O)N1CCC(O)CC1)c1cc2cc(Cl)ccc2[nH]1
Activity (Mus musculus [2]): 24%

Compound: O=C(Nc1c(F)cc2c(c1F)CCC(F)(F)[C@@H]2O)c1cc2cc(Cl)ccc2[nH]1
IC50 [1]: 20 nM
IC50 (Hepatocyte): 690 nM
Activity (Mus musculus [3]): 14%
Activity (Mus musculus [4]): 26%
AUC(0-inf) [5]: 930 ng·h/mL
half-life [6]: 12 h
AUC(0-inf) [7]: 2780 ng·h/mL
Cmax [8]: 785 ng/mL
Tmax [9]: 0.5 h
bioavailability [10]: 100%
clearance [11]: 17.9 mL/min/kg
Vd [12]: 18.1 L/kg

Second part, the compound after the results:

IC50 [1]: 160 nM
Compound: O=C(Nc1c(F)cc2c(c1F)CCC(F)(F)[C@H]2O)c1cc2cc(Cl)ccc2[nH]1

IC50 [1]: 48 nM
Compound: O=C(Nc1ccc2c(c1F)CCC(F)(F)C2O)c1cc2cc(Cl)ccc2[nH]1 (configuration not stated)

— ChEMBL document CHEMBL1151693, “Design, synthesis, and pharmacological evaluation of N-bicyclo-5-chloro-1H-indole-2-carboxamide derivatives as potent glycogen phosphorylase inhibitors” (Bioorg Med Chem, 2008)
